Calls of active or inactive are those of the source. The rule behind the calls is not given here.
Tests used:
Staphylococcus aureus = test: Antimicrobial activity against Staphylococcus aureus ATCC 29213 assessed as diameter of zone of growth inhibition at 10 ug/6 mm disc incubated for 12 hrs by disc diffusion assay; assay type: functional, organism-based
Procedure, shortened: (§1)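 Bacteria grown 10 h at 37 °C in LB broth as seed cultures, then mixed into LB agar to pour plates. Sterile 6 mm filter disks loaded with 5 μL test solution at 2 μg/μL in DMSO; ampicillin disks (5 μg/μL in DMSO) as positive control. Plates incubated 12 h at 37 °C, then diameter of the growth-inhibition zone around each disk recorded.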

MCF7 = test: Cytotoxicity against human MCF7 cells after 72 hrs BY SRB assay; assay type: functional, cell-based; conditions: MCF7, 72 h
Procedure, shortened: (§2)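 Cells seeded at 3 × 10^4 cells/mL (180 μL per well) and preincubated 24 h at 37 °C, 5% CO2. Compound added at various concentrations (20 μL), then 72 h further incubation. Fixed with 50% (w/v) TCA, stained 30 min with 0.4% SRB in 1% acetic acid, washed with 1% acetic acid. Dye dissolved in 10 mM Tris base, OD read at 570 nm. Cisplatin as positive control. Triplicate; IC50 by nonlinear curve fitting.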

Bacillus subtilis = test: Antimicrobial activity against Bacillus subtilis ATCC 6633 assessed as diameter of zone of growth inhibition at 10 ug/6 mm disc incubated for 12 hrs by disc diffusion assay; assay type: functional, organism-based; procedure, shortened: as §1
SF-268 = test: Cytotoxicity against human SF268 cells after 72 hrs BY SRB assay; assay type: functional, cell-based; conditions: SF-268, 72 h; procedure, shortened: as §2
Bacillus thuringiensis = test: Antimicrobial activity against Bacillus thuringiensis ATCC 39765 assessed as diameter of zone of growth inhibition at 10 ug/6 mm disc incubated for 12 hrs by disc diffusion assay; assay type: functional, organism-based; procedure, shortened: as §1
NCI-H460 = test: Cytotoxicity against human NCI-H460 cells after 72 hrs BY SRB assay; assay type: functional, cell-based; conditions: NCI-H460, 72 h; procedure, shortened: as §2

| Structure (SMILES) | diameter of the inhibition zone (DIZ) (Staphylococcus aureus) | IC50 (MCF7) [µM] | diameter of the inhibition zone (DIZ) (Bacillus subtilis) | IC50 (SF-268) [µM] | diameter of the inhibition zone (DIZ) (Bacillus thuringiensis) | IC50 (NCI-H460) [µM] |
| --- | --- | --- | --- | --- | --- | --- |
| CCCC/C=C/c1c(O)cc2c(c1O)C(=O)c1c(cc(OC)c(Cl)c1O)C2=O | inactive | 24.4 | inactive | > 50 | inactive | > 50 |
| CCCCC[C@H](OC)c1c(O)cc2c(c1O)C(=O)c1c(cc(O)c(Cl)c1O)C2=O | inactive | 26.1 | inactive | 34.1 | inactive | 37.2 |
| CCCCC[C@H](O)c1c(O)cc2c(c1O)C(=O)c1c(O)cc(OC)cc1C2=O | inactive | > 50 | inactive | > 50 | inactive | > 50 |
| CCCCC[C@H](OCCCC)c1c(O)cc2c(c1O)C(=O)c1c(cc(O)c(Cl)c1O)C2=O | inactive | 49.5 | inactive | > 50 | inactive | > 50 |
| CCCCC[C@H](OC)c1c(O)cc2c(c1O)C(=O)c1c(cc(OC)c(Br)c1O)C2=O | inactive | > 50 | inactive | > 50 | inactive | > 50 |
| CCCCC[C@H](OC)c1c(O)cc2c(c1O)C(=O)c1c(O)cc(O)cc1C2=O | inactive | 35.3 | inactive | 33.6 | inactive | 44.2 |
| CCCCC[C@H](OCCCC)c1c(O)cc2c(c1O)C(=O)c1c(O)cc(O)cc1C2=O | inactive | 40.5 | inactive | 47.2 | inactive | > 50 |
| CCCCC[C@H](O)c1c(O)cc2c(c1O)C(=O)c1c(cc(OC)c(Br)c1O)C2=O | inactive | 25.6 | inactive | 24.7 | inactive | 18.9 |
| CCCCC[C@H](OC)c1c(O)cc2c(c1O)C(=O)c1c(O)cc(OC)cc1C2=O | inactive | > 50 | inactive | > 50 | inactive | > 50 |
| CCCC/C=C/c1c(O)cc2c(c1O)C(=O)c1c(cc(O)c(Cl)c1O)C2=O | inactive | > 50 | inactive | > 50 | inactive | > 50 |
| CCCCC[C@H](O)c1c(O)cc2c(c1O)C(=O)c1c(cc(OC)c(Cl)c1O)C2=O | inactive | 6.64 | inactive | 7.11 | inactive | 7.42 |
| CCCCC[C@H](O)c1c(O)cc2c(c1O)C(=O)c1c(cc(O)c(Cl)c1O)C2=O | inactive | 36.4 | inactive | > 50 | inactive | > 50 |
| CCCC/C=C/c1c(O)cc2c(c1O)C(=O)c1c(O)cc(O)cc1C2=O [AVERYTHRIN] | inactive | 29.7 | inactive | > 50 | inactive | > 50 |
| CCCCC[C@H](OC)c1c(O)cc2c(c1O)C(=O)c1c(cc(OC)c(Cl)c1O)C2=O | inactive | > 50 | inactive | > 50 | inactive | > 50 |
| CCCCC[C@H](O)c1c(O)cc2c(c1O)C(=O)c1c(O)cc(O)cc1C2=O | inactive | 45.5 | inactive | > 50 | inactive | > 50 |
